Source: ChEMBL document CHEMBL1124464, “Peripherally acting enkephalin analogues. 2. Polar tri- and tetrapeptides” (1989)

Columns and labels:
Type in all cases: functional
Cavia porcellus = organism: Cavia porcellus; experiment: Inhibition of electrically induced contractions on the guinea pig ileum; settings: read-out: ED50 (the source's name)
Method in brief: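 Guinea pig ileum contractions evoked by coaxial stimulation at 0.1 Hz, 0.5-ms pulses, supramaximal voltage, recorded isometrically; dose-response curves built with 15-min washout between doses.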

Mus musculus [1] = experiment: Antinociceptive activity of subcutaneously administered compound in acetic acid (AA) induced writhing mice; settings: sc
Method in brief: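 Male TFW mice, groups of five to six, given drug subcutaneously (10 mL kg-1), then ip acetic acid 0.6% at 25 mL kg-1. Writhes counted for 5 min beginning 15 min after acetic acid. ED50 = dose reducing writhes 50% versus vehicle, by linear regression.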

Mus musculus [2] = experiment: Antinociceptive activity of subcutaneously administered compound in phenyl-p-benzoquinone induced writhing mice; settings: Mus musculus, sc; read-out: ED50
Method in brief: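 Groups of five to six female CD1 mice given drug subcutaneously (10 mL kg-1) 30 min before ip phenyl-p-benzoquinone 2.5 mg kg-1. Writhes (abdominal constrictions/hind-limb extensions) counted over 2.5 min from 10 min post-PBQ. ED50, the dose giving 50% fewer writhes than vehicle, from linear regression.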

Mus musculus [3] = experiment: Antinociceptive activity of perorally administered compound (20 mg) in phenyl-p-benzoquinone induced writhing mice
Method in brief: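 Female CD1 mice (Charles River), groups of five to six, dosed orally by blunt intragastric needle (10 mL kg-1) 30 min before ip PBQ at 2.5 mg kg-1. Abdominal constrictions/hind-limb extensions were counted over 2.5 min starting 10 min after PBQ. ED50 is the dose halving writhes versus vehicle, estimated by linear regression.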

Mus musculus [4] = experiment: Antinociceptive activity in the hot plate test (central activity) in rodents, when compound administered subcutaneously at 50 mg
Method in brief: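 Male CFLP mice (Hacking and Churchill), groups of five to six, dosed sc at 10 mL kg-1 and placed on a copper surface held at 55 °C. Signs of discomfort (paw licking/shaking, jumping) were scored, with a 30-s cut-off. ED50 is the dose doubling response latency versus vehicle, estimated by parallel-line probit analysis.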

Mus musculus [5] = organism: Mus musculus; experiment: Dose ratio in the presence and absence of the peripheral opioid antagonist in N-methyl-nalorphine in AA writhing mice
Method in brief: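 Acetic acid (0.6%, ip) writhing in male TFW mice; N-methylnalorphine 11.5 mg kg-1 ip 20 min before subcutaneous agonist. Writhes counted 5 min from 15 min post-irritant. Dose ratio taken as the shift between parallel regression lines with and without antagonist.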

Mus musculus [6] = experiment: Antinociceptive activity in the hot plate test (central activity) in rodents, when compound administered subcutaneously; settings: sc
Method in brief: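 Male CFLP mice, groups of five to six, placed on a copper surface held at 55 °C; latency to paw licking/shaking or jumping recorded, 30-s cut-off. Drug given subcutaneously at 10 mL kg-1. ED50 = dose doubling response latency versus vehicle, by parallel-line probit analysis.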

Mus musculus [7] = experiment: Antinociceptive activity of perorally administered compound in phenyl-p-benzoquinone induced writhing mice; settings: po
Method in brief: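 Female CD1 mice, groups of five to six, dosed orally by blunt intragastric needle (10 mL kg-1) 30 min before ip phenyl-p-benzoquinone 2.5 mg kg-1. Abdominal constrictions/hind-limb extensions counted over 2.5 min starting 10 min after PBQ. ED50 = dose halving writhes versus vehicle, by linear regression.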

Row | SMILES | EC50 (Cavia porcellus) | ED50 (Mus musculus [1]) | ED50 (Mus musculus [2]) | Inhibition (Mus musculus [3]) | Inhibition (Mus musculus [4]) | Ratio (Mus musculus [5]) | ED50 (Mus musculus [6]) | ED50 (Mus musculus [7])
1 | CC(=O)O.CCN(CCc1ccc(Cl)c(Cl)c1)C(=O)CNC(=O)[C@@H](CCCN=C(N)N)NC(=O)[C@H](Cc1ccc(O)cc1)N=C(N)N | < 100 nM | 0.62 mg/kg | 0.2 mg/kg | 14% | 0% | 1 | – | –
2 | CC(=O)O.CCN(CCc1ccco1)C(=O)CNC(=O)[C@@H](CCCN=C(N)N)NC(=O)[C@H](Cc1ccc(O)cc1)N=C(N)N | 10.9 nM | – | 0.32 mg/kg | 10% | – | – | – | –
3 | CC(=O)O.CCN(CCc1cccs1)C(=O)CNC(=O)[C@@H](CCCN=C(N)N)NC(=O)[C@H](Cc1ccc(O)cc1)N=C(N)N | 9.3 nM | – | 0.44 mg/kg | 15% | – | – | 22.9 mg/kg | –
4 | CC(=O)O.CCN(CCc1ccc(F)cc1)C(=O)CNC(=O)[C@@H](CCCN=C(N)N)NC(=O)[C@H](Cc1ccc(O)cc1)N=C(N)N | 6.8 nM | 0.02 mg/kg | 0.08 mg/kg | – | – | 2.4 | 20 mg/kg | 5.3 mg/kg
5 | CC(=O)O.CCN(Cc1ccc(-c2ccccc2)cc1)C(=O)CNC(=O)[C@@H](CCCN=C(N)N)NC(=O)[C@H](Cc1ccc(O)cc1)N=C(N)N | 324 nM | – | 2.3 mg/kg | 0% | – | – | – | –
6 | CC(=O)O.CCN(Cc1ccccc1F)C(=O)CNC(=O)[C@@H](CCCN=C(N)N)NC(=O)[C@H](Cc1ccc(O)cc1)N=C(N)N | 20.6 nM | 0.81 mg/kg | 0.43 mg/kg | 16% | – | 7.8 | 14.6 mg/kg | –
7 | CC(=O)O.CCN(CCc1cccc2ccccc12)C(=O)CNC(=O)[C@@H](CCCN=C(N)N)NC(=O)[C@H](Cc1ccc(O)cc1)N=C(N)N | 30 nM | – | 1.4 mg/kg | 0% | 0% | – | – | –
8 | NC(N)=NCCC[C@@H](NC(=O)[C@@H](N)Cc1ccc(O)cc1)C(=O)NCCSCCc1ccc([N+](=O)[O-])cc1 | 42000 nM | – | – | – | – | – | – | –
9 | CCN(CCc1ccccn1)C(=O)CNC(=O)[C@@H](CCCN=C(N)N)NC(=O)[C@@H](N)Cc1ccc(O)cc1 | 510 nM | – | – | – | – | – | – | –
10 | CC(=O)O.CCN(CCc1ccc(C#N)cc1)C(=O)CNC(=O)[C@@H](CCCN=C(N)N)NC(=O)[C@@H](N)Cc1ccc(O)cc1 | 1800 nM | 2.2 mg/kg | – | – | – | 1.4 | – | –
11 | CC(=O)O.CCN(C(=O)CNC(=O)[C@@H](CCCN=C(N)N)NC(=O)[C@@H](N)Cc1ccc(O)cc1)[C@@H](Cc1cccc(F)c1)C(N)=O | 25 nM | 0.04 mg/kg | 0.08 mg/kg | – | – | 2.2 | 1.7 mg/kg | –
12 | CC(=O)O.CN(C(=O)CNC(=O)[C@@H](CCCN=C(N)N)NC(=O)[C@@H](N)Cc1ccc(O)cc1)[C@@H](Cc1ccc([N+](=O)[O-])cc1)C(N)=O | 36.5 nM | 0.25 mg/kg | – | – | – | 2.5 | – | –
13 | CC(=O)O.CCN(C(=O)CNC(=O)[C@@H](CCCN=C(N)N)NC(=O)[C@@H](N)Cc1ccc(O)cc1)[C@@H](Cc1ccc(Cl)cc1)C(N)=O | 0.64 nM | 0.03 mg/kg | – | – | – | 1.3 | – | –
14 | CC(=O)O.CCN(C(=O)CNC(=O)[C@@H](CCCN=C(N)N)NC(=O)[C@@H](N)Cc1ccc(O)cc1)[C@@H](Cc1ccccc1F)C(N)=O | 0.39 nM | 0.0009 mg/kg | 0.15 mg/kg | – | – | 3.9 | 1.95 mg/kg | 5.9 mg/kg
15 | CC(=O)O.CCN(C(=O)CNC(=O)[C@@H](CCCN=C(N)N)NC(=O)[C@@H](N)Cc1ccc(O)cc1)[C@@H](Cc1ccc(F)cc1)C(N)=O | 2.2 nM | 0.0006 mg/kg | 0.13 mg/kg | – | – | 2.3 | 1.6 mg/kg | 7.9 mg/kg
16 | CC(=O)O.CCN(C(=O)CNC(=O)[C@@H](CCSC)NC(=O)[C@@H](N)Cc1ccc(O)cc1)[C@@H](Cc1ccc([N+](=O)[O-])cc1)C(N)=O | 1.2 nM | 0.0015 mg/kg | – | – | – | 0.8 | – | –
17 | CC(=O)O.CCN(C(=O)CNC(=O)[C@@H](CCCN=C(N)N)NC(=O)[C@@H](N)Cc1ccc(O)cc1)[C@@H](Cc1ccc(Cl)c(Cl)c1)C(N)=O | 0.79 nM | 0.008 mg/kg | 1.79 mg/kg | – | – | 9.7 | 38.2 mg/kg | 29.2 mg/kg

Row | SMILES | EC50 (Cavia porcellus) | ED50 (Mus musculus [1]) | ED50 (Mus musculus [2]) | Inhibition (Mus musculus [3]) | Inhibition (Mus musculus [4]) | Ratio (Mus musculus [5]) | ED50 (Mus musculus [6]) | ED50 (Mus musculus [7])
18 | CC(=O)O.CCN(C(=O)CNC(=O)[C@@H](CCCN=C(N)N)NC(=O)[C@@H](N)Cc1ccc(O)cc1)[C@@H](Cc1ccc(C(F)(F)F)cc1)C(N)=O | 6.25 nM | 0.13 mg/kg | – | – | – | 2.9 | 16.9 mg/kg | –
19 | CC(=O)O.CCN(C(=O)CNC(=O)[C@@H](CCCN=C(N)N)NC(=O)[C@@H](N)Cc1ccc(O)cc1)[C@@H](Cc1ccc([N+](=O)[O-])cc1)C(N)=O | 5.2 nM | 0.05 mg/kg | 0.06 mg/kg | – | – | 3.4 | 0.54 mg/kg | 13.9 mg/kg
20 | CC(=O)O.CCN(C(=O)CNC(=O)[C@@H](CCCN=C(N)N)NC(=O)[C@H](Cc1ccc(O)cc1)N=C(N)N)[C@@H](Cc1ccc([N+](=O)[O-])cc1)C(N)=O | 3.9 nM | 0.009 mg/kg | 0.005 mg/kg | – | – | 5.1 | 0.34 mg/kg | 1.9 mg/kg
21 | CC(=O)O.CCN(C(=O)CNC(=O)[C@@H](CCCN=C(N)N)NC(=O)[C@H](Cc1ccc(O)cc1)N=C(N)N)[C@@H](Cc1ccc(F)cc1)C(N)=O | 0.09 nM | 0.002 mg/kg | 0.04 mg/kg | – | – | 6.5 | 0.9 mg/kg | 25.6 mg/kg
22 | CC(=O)O.CCN(CCc1ccc([N+](=O)[O-])s1)C(=O)CNC(=O)[C@@H](CCCN=C(N)N)NC(=O)[C@@H](N)Cc1ccc(O)cc1 | 217 nM | 1.7 mg/kg | – | – | – | 6.2 | – | –
23 | CC(=O)O.CCN(CCc1ccc(F)cc1)C(=O)CNC(=O)[C@@H](CCCN=C(N)N)NC(=O)[C@@H](N)Cc1ccc(O)cc1 | 20.5 nM | 0.14 mg/kg | 1.6 mg/kg | – | – | 4.5 | 12.3 mg/kg | 30.8 mg/kg
24 | CC(=O)O.CCN(Cc1ccccc1F)C(=O)CNC(=O)[C@@H](CCCN=C(N)N)NC(=O)[C@@H](N)Cc1ccc(O)cc1 | 325 nM | 1.1 mg/kg | 31.1 mg/kg | – | 0% | 8 | – | –
25 | CCN(CCc1sccc1[N+](=O)[O-])C(=O)CNC(=O)[C@@H](CCCN=C(N)N)NC(=O)[C@@H](N)Cc1ccc(O)cc1 | 146 nM | – | – | – | – | – | – | –
26 | CC(=O)O.CCN(CCc1cccc2ccccc12)C(=O)CNC(=O)[C@@H](CCCN=C(N)N)NC(=O)[C@@H](N)Cc1ccc(O)cc1 | 75.9 nM | – | 1.4 mg/kg | 31% | 0% | – | – | –
27 | CC(=O)O.CCN(CCc1ccc([N+](=O)[O-])cc1)C(=O)CNC(=O)[C@@H](CCSC)NC(=O)[C@@H](N)Cc1ccc(O)cc1 | 41 nM | 0.87 mg/kg | – | – | – | 1.1 | – | –
28 | CCN(Cc1c(F)c(F)c(F)c(F)c1F)C(=O)CNC(=O)[C@@H](CCCN=C(N)N)NC(=O)[C@@H](N)Cc1ccc(O)cc1 | 820 nM | – | – | – | – | – | – | –
29 | CC(=O)O.CCN(CCc1ccccc1[N+](=O)[O-])C(=O)CNC(=O)[C@@H](CCCN=C(N)N)NC(=O)[C@H](Cc1ccc(O)cc1)N=C(N)N | 1.2 nM | 0.03 mg/kg | 1.1 mg/kg | – | – | 8.6 | 52.9 mg/kg | 76.1 mg/kg
30 | CC(=O)O.CCN(CCc1ccc([N+](=O)[O-])cc1)C(=O)CNC(=O)[C@@H](CCCN=C(N)N)NC(=O)[C@H](Cc1ccc(O)cc1)N=C(N)N | 30.4 nM | 0.15 mg/kg | 0.24 mg/kg | – | – | 9.6 | 19.2 mg/kg | 10 mg/kg
31 | CC(=O)O.CCN(Cc1ccccc1[N+](=O)[O-])C(=O)CNC(=O)[C@@H](CCCN=C(N)N)NC(=O)[C@H](Cc1ccc(O)cc1)N=C(N)N | 244 nM | 1.1 mg/kg | 4 mg/kg | 14% | 0% | 11 | – | –
32 | CC(=O)O.CCN(Cc1ccc([N+](=O)[O-])cc1)C(=O)CNC(=O)[C@@H](CCCN=C(N)N)NC(=O)[C@H](Cc1ccc(O)cc1)N=C(N)N | 470 nM | 0.9 mg/kg | 7.8 mg/kg | – | – | 4.6 | – | –
33 | CC(=O)O.CCN(CCc1ccc([N+](=O)[O-])s1)C(=O)CNC(=O)[C@@H](CCCN=C(N)N)NC(=O)[C@H](Cc1ccc(O)cc1)N=C(N)N | 25.2 nM | – | 2 mg/kg | 7% | – | – | – | –
